Assay results: ChEMBL document CHEMBL2203269, “Target-Activated Prodrugs (TAPs) for the Autoregulated Inhibition of MMP12” (ACS Med Chem Lett, 2012); call rule not given here
Residues, ends and D or L forms follow the SMILES beside them. *: point of attachment. Benzenesulfonyl(4-Ph) = O=S(=O)(c1ccc(-c2ccccc2)cc1)*; Benzenesulfonyl(4-OMe) = COc1ccc(S(=O)(=O)*)cc1

Key:
[1] = Half life in TCN buffer at pH 7.5; format: physicochemical
Outline: (§1)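 Compounds incubated without enzyme in TCN buffer, pH 7.5, at 37 °C. Spontaneous hydrolysis of the N-acylated sulfonamide was followed by HPLC over time, and half-lives (h) were derived from the traces.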

[2] = biological target: Macrophage metalloelastase (Homo sapiens, UniProt P39900); assay: Inhibition of human MMP12 by FRET reporter assay
Sequence of Macrophage metalloelastase (P39900 whole entry): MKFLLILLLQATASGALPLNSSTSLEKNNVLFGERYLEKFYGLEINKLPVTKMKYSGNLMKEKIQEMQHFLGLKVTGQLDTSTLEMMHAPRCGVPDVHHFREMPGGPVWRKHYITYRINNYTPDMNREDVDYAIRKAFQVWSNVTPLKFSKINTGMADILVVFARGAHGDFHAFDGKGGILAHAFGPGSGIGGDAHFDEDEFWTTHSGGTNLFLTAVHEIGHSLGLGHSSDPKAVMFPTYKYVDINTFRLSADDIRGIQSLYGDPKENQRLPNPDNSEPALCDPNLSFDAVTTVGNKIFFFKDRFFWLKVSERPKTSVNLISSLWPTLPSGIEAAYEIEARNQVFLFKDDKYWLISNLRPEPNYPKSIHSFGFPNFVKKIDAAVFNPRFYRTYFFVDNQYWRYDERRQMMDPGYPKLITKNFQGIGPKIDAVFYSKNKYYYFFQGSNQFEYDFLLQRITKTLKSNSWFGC
Outline: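 Recombinant human MMP12 activity was read with the fluorogenic FRET reporter substrate LaRee5. Inhibition constants were reported as IC50.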

[3] = Drug metabolism in TCN buffer assessed as hydrolysis at pH 7.5; format: physicochemical; outline: as §1
[4] = Stability of compound in heat inactivated fetal calf serum; format: ADME; settings: cattle
[5] = Stability of compound in fetal calf serum; format: ADME; settings: cattle

Row | half-life [1] | IC50 [2] | SMILES | further results
1 | 6.4 h |  | COc1ccc(S(=O)(=O)N(CC(=O)N[C@@H](CC(C)C)C(=O)N[C@@H](CCC(=O)O)C(=O)N[C@@H](CCC(=O)O)C(=O)N[C@@H](C)C(N)=O)C(=O)CNC(=O)[C@@H]2CCCN2C(=O)OCc2ccccc2)cc1 | 
2 | 28 h |  | COc1ccc(S(=O)(=O)N(CC(=O)N[C@@H](CC(C)C)C(=O)N[C@@H](CCC(=O)O)C(=O)N[C@@H](CCC(=O)O)C(=O)N[C@@H](C)C(N)=O)C(=O)[C@H](CC(C)C)NC(=O)[C@@H]2CCCN2C(=O)OCc2ccccc2)cc1 | 
3 |  | 48 µM | CC(C)C[C@H](NC(=O)CNS(=O)(=O)c1ccc(-c2ccccc2)cc1)C(=O)N[C@@H](CCC(=O)O)C(=O)N[C@@H](CCC(=O)O)C(=O)N[C@@H](C)C(N)=O ({Benzenesulfonyl(4-Ph)}-GLEEA-NH2) | Drug metabolism [3]: Not Active
4 | 27 h | 13 µM | CC(C)C[C@H](NC(=O)[C@@H]1CCCN1C(=O)OCc1ccccc1)C(=O)N(CC(=O)O)S(=O)(=O)c1ccc(-c2ccccc2)cc1 | Stability [4]: Stable; Stability [5]: Stable
5 | 27 h |  | COc1ccc(S(=O)(=O)N(CC(=O)O)C(=O)CNC(=O)[C@H](CC(C)C)NC(=O)[C@@H]2CCCN2C(=O)OCc2ccccc2)cc1 | 
6 | 77 h |  | COc1ccc(S(=O)(=O)N(CC(=O)O)C(=O)[C@H](CC(C)C)NC(=O)[C@@H]2CCCN2C(=O)OCc2ccccc2)cc1 | 
7 | 5.1 h |  | CC(C)C[C@H](NC(=O)CN(C(=O)[C@H](CC(C)C)NC(=O)[C@@H]1CCCN1C(=O)OCc1ccccc1)S(=O)(=O)c1ccc(-c2ccccc2)cc1)C(=O)N[C@@H](CCC(=O)O)C(=O)N[C@@H](CCC(=O)O)C(=O)N[C@@H](C)C(N)=O | Stability [4]: Stable; Stability [5]: Stable
8 |  | 0.29 µM | O=C(O)CNS(=O)(=O)c1ccc(-c2ccccc2)cc1 | 
9 |  |  | COc1ccc(S(=O)(=O)NCC(=O)N[C@@H](CC(C)C)C(=O)N[C@@H](CCC(=O)O)C(=O)N[C@@H](CCC(=O)O)C(=O)N[C@@H](C)C(N)=O)cc1 ({Benzenesulfonyl(4-OMe)}-GLEEA-NH2) | Drug metabolism [3]: Not Active
